Laboratory results as given in publication PMC12166256 (Clinical Pharmacology and Therapeutics, 2025).
Marks after values point to notes of the source that are not given here.

Experiment: MAD study: plasma and urine pharmacokinetics
Type: in vivo, human
Conditions: for CLR (renal clearance), mean ± SD / CLR, geometric mean: MAD steady state
Summary of the method: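 Healthy males got oral doses for 14 days: 100 mg once daily fasted, or 100, 200 or 300 mg twice daily fed. Plasma was drawn pre-dose and […] on Day 1, pre-dose and at 3 h on Days 4, 7 and 12, and up to 120 h after the final Day 14 morning dose. Urine was collected over 24 h at steady state. LC–MS/MS, LLOQ 2 ng/mL; non-compartmental analysis.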

[1] = MAD 24-hour urine Day 13, 100 mg BID fed
[2] = MAD 24-hour urine Day 13, 100 mg QD fasted
[3] = MAD 24-hour urine Day 13, 200 mg BID fed
[4] = MAD 24-hour urine Day 13, 300 mg BID fed
[5] = MAD Day 1 first dose, 100 mg BID fed
[6] = MAD Day 1 first dose, 100 mg QD fasted
[7] = MAD Day 1 first dose, 100 mg QD fasted, calculated by extrapolation
[8] = MAD Day 1 first dose, 200 mg BID fed
[9] = MAD Day 1 first dose, 300 mg BID fed
[10] = MAD Day 14, 100 mg BID fed, n = 6

time to steady state (90% CI) (BID dosing, fed): 5.45 (5.36–5.92) days
Fe0-24 (fraction of dose excreted unchanged in urine), mean ± SD [1]: 9.41 ± 4.66%
Fe0-24, geometric mean [1]: (8.18) [50] %
Fe0-24 (fraction of dose excreted unchanged in urine), mean ± SD [2]: 9.07 ± 1.85%
Fe0-24, geometric mean [2]: (8.91) [20] %
Fe0-24 (fraction of dose excreted unchanged in urine), mean ± SD [3]: 11.9 ± 3.54%
Fe0-24, geometric mean [3]: (11.4) [30] %
Fe0-24 (fraction of dose excreted unchanged in urine), mean ± SD [4]: 15.6 ± 4.40%
Fe0-24, geometric mean [4]: (15.0) [28] %
AUC0-12, geometric mean [5]: (324) [53] ng·h/mL
AUC0-12, mean ± SD [5]: 364 ± 194 ng·h/mL
C av, geometric mean [5]: (27.0) [53] ng/mL
C av, mean ± SD [5]: 30.4 ± 16.2 ng/mL
C max, geometric mean [5]: (38.1) [50] ng/mL
C max, mean ± SD [5]: 42.6 ± 21.2 ng/mL
t max, median (min, max) [5]: 6.00 (2.00, 8.00) h
AUC0-12, geometric mean [6]: (527) [35] ng·h/mL
AUC0-12, mean ± SD [6]: 559 ± 194 ng·h/mL
C av, geometric mean [6]: (28.1) [32] ng/mL
C av, mean ± SD [6]: 29.5 ± 9.33 ng/mL
C max, geometric mean [6]: (83.1) [38] ng/mL
C max, mean ± SD [6]: 88.6 ± 34.0 ng/mL
t max, median (min, max) [6]: 3.00 (3.00, 3.00) h
AUC0-24, geometric mean [7]: 674 ng·h/mL
AUC0-24, mean ± SD [7]: 708 ± 224 ng·h/mL
AUC0-12, geometric mean [8]: (1,080) [31] ng·h/mL
AUC0-12, mean ± SD [8]: 1,130 ± 354 ng·h/mL
C av, geometric mean [8]: (90.3) [31] ng/mL
C av, mean ± SD [8]: 94.5 ± 29.5 ng/mL
C max, geometric mean [8]: (132) [32] ng/mL
C max, mean ± SD [8]: 139 ± 43.9 ng/mL
t max, median (min, max) [8]: 5.00 (2.00, 6.00) h
AUC0-12, geometric mean [9]: (2,180) [32] ng·h/mL
AUC0-12, mean ± SD [9]: 2,280 ± 725 ng·h/mL
C av, geometric mean [9]: (182) [32] ng/mL
C av, mean ± SD [9]: 190 ± 60.4 ng/mL
C max, geometric mean [9]: (268) [31] ng/mL
C max, mean ± SD [9]: 278 ± 85.4 ng/mL
t max, median (min, max) [9]: 4.00 (3.00, 6.00) h
AUC0-tau, geometric mean (MAD Day 14, 100 mg BID fed): (1,690) [48] ng·h/mL
AUC0-tau, mean ± SD (MAD Day 14, 100 mg BID fed): 1,860 ± 892 ng·h/mL
C av, geometric mean (MAD Day 14, 100 mg BID fed): (141) [48] ng/mL
C av, mean ± SD (MAD Day 14, 100 mg BID fed): 155 ± 74.4 ng/mL
C max, geometric mean (MAD Day 14, 100 mg BID fed): (173) [46] ng/mL
C max, mean ± SD (MAD Day 14, 100 mg BID fed): 189 ± 86.3 ng/mL
C trough, geometric mean (MAD Day 14, 100 mg BID fed): (122) [52] ng/mL
C trough, mean ± SD (MAD Day 14, 100 mg BID fed): 136 ± 70.8 ng/mL
CLss/F, geometric mean (MAD Day 14, 100 mg BID fed): (59.1) [44] L/h
CLss/F, mean ± SD (MAD Day 14, 100 mg BID fed): 64.6 ± 28.2 L/h
FLrel (relative fluctuation), geometric mean (MAD Day 14, 100 mg BID fed): (46.1) [20] %
R ac (accumulation ratio), mean ± SD (MAD Day 14, 100 mg BID fed): 5.46 ± 0.951
R ac Cmax (accumulation ratio based on C max), mean ± SD (MAD Day 14, 100 mg BID fed): 4.77 ± 0.730
R ac, geometric mean (MAD Day 14, 100 mg BID fed): (5.38) [17]
V z/F, geometric mean (MAD Day 14, 100 mg BID fed): (2,250) [51] L
t max, median (min, max) (MAD Day 14, 100 mg BID fed): 3.00 (1.00, 4.00) h
t 1/2z, geometric mean [10]: (23.6) [13] h
t 1/2z, mean ± SD [10]: 23.8 ± 3.18 ^g h
AUC0-tau, geometric mean (MAD Day 14, 100 mg QD fasted): (1,680) [27] ng·h/mL
AUC0-tau, mean ± SD (MAD Day 14, 100 mg QD fasted): 1,750 ± 471 ng·h/mL
C av, geometric mean (MAD Day 14, 100 mg QD fasted): (70.0) [27] ng/mL
C av, mean ± SD (MAD Day 14, 100 mg QD fasted): 72.9 ± 19.6 ng/mL
C max, geometric mean (MAD Day 14, 100 mg QD fasted): (153) [31] ng/mL
C max, mean ± SD (MAD Day 14, 100 mg QD fasted): 161 ± 49.2 ng/mL
C trough, geometric mean (MAD Day 14, 100 mg QD fasted): (35.2) [31] ng/mL
C trough, mean ± SD (MAD Day 14, 100 mg QD fasted): 37.2 ± 11.5 ng/mL
CLss/F, geometric mean (MAD Day 14, 100 mg QD fasted): (59.5) [37] L/h
CLss/F, mean ± SD (MAD Day 14, 100 mg QD fasted): 62.5 ± 23.4 L/h
FLrel (relative fluctuation), geometric mean (MAD Day 14, 100 mg QD fasted): (168) [20] %
R ac (accumulation ratio), mean ± SD (MAD Day 14, 100 mg QD fasted): 2.52 ± 0.431
R ac Cmax (accumulation ratio based on C max), mean ± SD (MAD Day 14, 100 mg QD fasted): 1.87 ± 0.400
R ac, geometric mean (MAD Day 14, 100 mg QD fasted): (2.50) [17]
V z/F, geometric mean (MAD Day 14, 100 mg QD fasted): (2,530) [38] L
V z/F, mean ± SD (MAD Day 14, 100 mg QD fasted): 2,700 ± 1,020 L
t 1/2z, geometric mean (MAD Day 14, 100 mg QD fasted): (29.5) [28] h
t 1/2z, mean ± SD (MAD Day 14, 100 mg QD fasted): 30.3 ± 8.43 h
t max, median (min, max) (MAD Day 14, 100 mg QD fasted): 3.00 (2.00, 4.00) h
AUC0-tau, geometric mean (MAD Day 14, 200 mg BID fed): (4,990) [37] ng·h/mL
AUC0-tau, mean ± SD (MAD Day 14, 200 mg BID fed): 5,370 ± 2,010 ng·h/mL
C av, geometric mean (MAD Day 14, 200 mg BID fed): (416) [37] ng/mL
C av, mean ± SD (MAD Day 14, 200 mg BID fed): 448 ± 167 ng/mL
C max, geometric mean (MAD Day 14, 200 mg BID fed): (511) [35] ng/mL
C max, mean ± SD (MAD Day 14, 200 mg BID fed): 547 ± 193 ng/mL
C trough, geometric mean (MAD Day 14, 200 mg BID fed): (349) [43] ng/mL
C trough, mean ± SD (MAD Day 14, 200 mg BID fed): 383 ± 163 ng/mL
CLss/F, geometric mean (MAD Day 14, 200 mg BID fed): (40.1) [47] L/h
CLss/F, mean ± SD (MAD Day 14, 200 mg BID fed): 43.7 ± 20.6 L/h
FLrel (relative fluctuation), geometric mean (MAD Day 14, 200 mg BID fed): (44.7) [27] %
R ac (accumulation ratio), mean ± SD (MAD Day 14, 200 mg BID fed): 4.65 ± 0.654
R ac Cmax (accumulation ratio based on C max), mean ± SD (MAD Day 14, 200 mg BID fed): 3.91 ± 0.612
R ac, geometric mean (MAD Day 14, 200 mg BID fed): (4.60) [14]
V z/F, geometric mean (MAD Day 14, 200 mg BID fed): (1,380) [62] L
V z/F, mean ± SD (MAD Day 14, 200 mg BID fed): 1,590 ± 983 L
t 1/2z, geometric mean (MAD Day 14, 200 mg BID fed): (23.9) [14] h
t 1/2z, mean ± SD (MAD Day 14, 200 mg BID fed): 24.1 ± 3.28 h
t max, median (min, max) (MAD Day 14, 200 mg BID fed): 3.00 (2.00, 8.00) h
AUC0-tau, geometric mean (MAD Day 14, 300 mg BID fed): (9,290) [27] ng·h/mL
AUC0-tau, mean ± SD (MAD Day 14, 300 mg BID fed): 9,670 ± 2,650 ng·h/mL
C av, geometric mean (MAD Day 14, 300 mg BID fed): (774) [27] ng/mL
C av, mean ± SD (MAD Day 14, 300 mg BID fed): 806 ± 221 ng/mL
C max, geometric mean (MAD Day 14, 300 mg BID fed): (947) [27] ng/mL
C max, mean ± SD (MAD Day 14, 300 mg BID fed): 982 ± 261 ng/mL
C trough, geometric mean (MAD Day 14, 300 mg BID fed): (639) [32] ng/mL
C trough, mean ± SD (MAD Day 14, 300 mg BID fed): 676 ± 215 ng/mL
CLss/F, geometric mean (MAD Day 14, 300 mg BID fed): (32.3) [37] L/h
CLss/F, mean ± SD (MAD Day 14, 300 mg BID fed): 33.9 ± 12.7 L/h
FLrel (relative fluctuation), geometric mean (MAD Day 14, 300 mg BID fed): (46.1) [29] %
R ac (accumulation ratio), mean ± SD (MAD Day 14, 300 mg BID fed): 4.40 ± 1.22
R ac Cmax (accumulation ratio based on C max), mean ± SD (MAD Day 14, 300 mg BID fed): 3.62 ± 0.861
R ac, geometric mean (MAD Day 14, 300 mg BID fed): (4.25) [28]
V z/F, geometric mean (MAD Day 14, 300 mg BID fed): (991) [29] L
V z/F, mean ± SD (MAD Day 14, 300 mg BID fed): 1,030 ± 299 L
t 1/2z, geometric mean (MAD Day 14, 300 mg BID fed): (21.3) [23] h
t 1/2z, mean ± SD (MAD Day 14, 300 mg BID fed): 21.7 ± 4.92 h
t max, median (min, max) (MAD Day 14, 300 mg BID fed): 3.00 (2.00, 6.00) h
CLR (renal clearance), mean ± SD (100 mg BID fed): 5.16 ± 2.10 L/h
CLR, geometric mean (100 mg BID fed): (4.83) [41] L/h
CLR (renal clearance), mean ± SD (100 mg QD fasted): 5.53 ± 1.67 L/h
CLR, geometric mean (100 mg QD fasted): (5.30) [30] L/h
CLR (renal clearance), mean ± SD (200 mg BID fed): 4.62 ± 0.862 L/h
CLR, geometric mean (200 mg BID fed): (4.55) [19] L/h
CLR (renal clearance), mean ± SD (300 mg BID fed): 4.92 ± 0.929 L/h
CLR, geometric mean (300 mg BID fed): (4.85) [19] L/h
accumulation (after QD dosing): 2.52 fold
apparent volume of distribution (healthy participants): > 1,000 L
Compound: CN1C(=O)c2cccc(OC(F)F)c2[C@H]2C[C@@H]1c1nc3ccc(-c4cnc(C5(N)CCC5)nc4)cc3n12 [Balinatunfib]
